# Rows were chosen to be rich in hits. Some 3.2% of all compounds tested hit in one or more screens of this group.
# Ecoli rRNA inh: reduced GFP signal of wild-type E. coli, primary screen, bacterial rRNA inhibitor project, GFP/RFP fluorescence, OD600, single point. E. coli WT GFP vs humanized-ribosome RFP mutants, 24 h; hits give low values; DMSO median 0, no signal -100. GFP signal change (wild-type ribosome), % (test concentration not listed). actives 1.6% (n = 350,000);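 active = significant combined selectivity score with lowered wild-type GFP, culture density cut under 30%, mutant RFP and density less affected; inactive = any of these conditions unmet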
# AF4-AF9 inh: inhibitors of AF4 peptide binding to AF9, primary screen, biochemical, AlphaScreen, biotin-AF4 peptide, FLAG-AF9, single point; actives 0.47% (n = 350,000); Protein AF-9 (Homo sapiens), P42568; AID 651704, 2012; inhibition, % at 10 µM;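 active = every replicate reaching a set inhibition limit, whatever the replicate mean, cut at about 25% in these data; inconclusive = mean inhibition reaches that limit but some replicates miss it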;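 also: 0% = plate neutral control median and 100% = total signal loss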
# Target sequence (P42568 whole entry, looked up): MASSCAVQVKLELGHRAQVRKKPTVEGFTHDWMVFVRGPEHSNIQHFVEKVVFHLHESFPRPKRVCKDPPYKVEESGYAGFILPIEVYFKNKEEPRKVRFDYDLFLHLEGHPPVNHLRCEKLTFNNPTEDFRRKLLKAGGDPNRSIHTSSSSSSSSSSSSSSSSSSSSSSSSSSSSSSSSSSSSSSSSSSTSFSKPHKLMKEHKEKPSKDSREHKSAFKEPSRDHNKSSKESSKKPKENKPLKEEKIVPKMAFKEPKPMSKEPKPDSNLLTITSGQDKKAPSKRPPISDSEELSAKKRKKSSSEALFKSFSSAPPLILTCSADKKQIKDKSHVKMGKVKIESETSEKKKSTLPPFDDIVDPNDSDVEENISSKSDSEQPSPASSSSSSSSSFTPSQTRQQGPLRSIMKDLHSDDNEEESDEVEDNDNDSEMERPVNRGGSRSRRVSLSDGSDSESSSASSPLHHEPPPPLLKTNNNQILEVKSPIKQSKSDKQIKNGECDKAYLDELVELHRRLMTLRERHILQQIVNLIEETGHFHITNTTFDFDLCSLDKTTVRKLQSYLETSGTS
# Cneo AK release: Cryptococcus neoformans cell lysis inducers, primary screen, AK release luminescence, single concentration; C. neoformans lysis, adenylate kinase release luminescence, 4 h; normalised: neutral wells 0, clomiphene wells 100; lysis activity, % at 15 µM; actives 0.2% (n = 360,000); AID 651654, 2012;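 active = mean lysis activity across replicates of at least 80%, whatever share of replicates individually reach that level; inactive = mean lysis activity below 80%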
#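 Assay system: C. neoformans cells. Amount: yeast cell density of 5 × 10^6 cells/mL. Technique: AK luminescence. Buffer or medium: YPD. Times: static 4 h at 37 °C with compound, 1 h detection. Dosing: single-point compound dose. Read-out: lysis from increased AK signal.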
# PfHsp90 yeast 2: growth inhibition of PfHsp90-expressing yeast, primary screen, antimalarial PfHsp90 inhibitor project, S. cerevisiae, BacTiter-Glo luminescence, single point, set 2 | AID 504621, 2011 | inhibition, % at 9.4 µM | BacTiter-Glo ATP, 48 h; yeast lacking PDR1 and PDR3 efflux regulators | actives 0.32% (n = 310,000);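 active = every replicate shows inhibition above about 80%, whatever the replicate mean, limit read from the data; inconclusive = mean inhibition reaches the set limit but some replicate falls short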;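 also: 0% = DMSO neutral controls and 100% = 20 µM radicicol positive controls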
# S100A4 MyoIIA: inhibitors of S100A4-myosin IIA peptide binding, primary screen, biochemical, fluorescence polarization, TAMRA-MyoIIA peptide; actives 0.14% (n = 360,000); inhibition, % at 10.7 µM;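 active = mean inhibition of at least 70% across replicates, with every replicate also reaching that level; inconclusive = mean inhibition reaches 70% but some replicates fall short; inactive = mean inhibition below 70%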
# Target sequence (P26447 whole entry, looked up): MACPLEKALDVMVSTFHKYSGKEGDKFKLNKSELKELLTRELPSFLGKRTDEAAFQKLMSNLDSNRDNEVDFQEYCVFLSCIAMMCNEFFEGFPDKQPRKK
#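 Material: S100A4 monomer protein / Buffer or medium: 50 mM HEPES pH 7.2, 10 mM CaCl2, 100 mM KCl / Times: 5 min incubation before reading / Benchmarks: neutral control DMSO, positive control TFP / Reagent: labelled myosin peptide probe, 5 nM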
# DENV2 CPE rescue: inhibitors of DENV2 cytopathic effect, primary screen, cell-based, plate reader, single concentration. DENV2-infected cells, cytopathic effect rescue. CPE inhibition, % at 9.99 µM. actives 1.7% (n = 350,000). AID 651640, 2012; in the data active = CPE inhibition above about 20%, passing the limit was not always enough; inconclusive = no clear call, values can overlap the other calls; tested in BHK-21 cells;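 also: 0% = median of neutral control wells and 100% = median of positive control wells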
# Starred values were filed as active, the others as inactive; ? = inconclusive; nt = no result given.
SMILES,Ecoli rRNA inh,AF4-AF9 inh,Cneo AK release,PfHsp90 yeast 2,S100A4 MyoIIA,DENV2 CPE rescue
Cn1cc(SCC(=O)NC2CCCC2)c2ccccc21,6.9,-1.5,-3.3,10.0,87.3*,-11.2
COc1ccc(-c2ccc3c(c2)[C@@H]2[C@@H](CCN2C(=O)NC2CCCCC2)[C@H](CO)N3C)cc1,-4.7,16.0,6.5,nt,6.3,-25.8
COc1ccc2c3c(n(C)c2c1)[C@@H](CO)N(S(=O)(=O)c1ccc(C)cc1)CC31CCN(S(=O)(=O)c2ccc(C)cc2)CC1,3.8,1.0,nt,nt,-6.1,-2.0
CCNC(=O)NC1c2ccccc2CSc2ccccc21 (configuration not stated),12.3,-3.1,-1.9,-21.4,-2.2,-2.0
Cc1cc(C)c(S(=O)(=O)NCc2ccc3c(c2)cc(C)n3C)c(C)c1,-3.9,0.7,1.4,-46.0,82.9*,9.1
Cc1nn(-c2ccc(Cl)cc2)c(=O)c2ccccc12,14.6,-3.7,nt,-4.7,3.5,-5.6
CO[C@H]1CN(C)C(=O)c2ccc(NC(=O)Cc3ccccc3)cc2OC[C@@H](C)N(CC2CC2)C[C@@H]1C,1.6,0.1,1.6,nt,-7.6,-2.9
CC(=O)Nc1cccc(Nc2cc(C)nn2C)c1,4.9,-2.7,0.9,nt,-0.9,73.0*
COc1ccc2c3c(n(C)c2c1)[C@@H](CO)NCC31CN(Cc2ccccc2F)C1,3.0,nt,nt,nt,nt,nt
C[C@H]1CN([C@@H](C)CO)C(=O)c2cc(C#Cc3ccccc3F)cnc2O[C@H]1CN(C)C(=O)c1ccc2c(c1)OCO2,-3.6,1.6,-1.4,nt,14.2,?
CC1=C(C)/C(=N\OS(=O)(=O)c2ccc(C)cc2)C=CC1=O,nt,nt,nt,109.8*,nt,nt
C[C@@H]1CN([C@@H](C)CO)C(=O)c2cc(NC(=O)Nc3ccc(C(F)(F)F)cc3)ccc2O[C@@H]1CN(C)C,-0.1,5.4,2.1,nt,11.2,22.5*
C#CC(=O)N(c1cccc(OC)c1)C(C(=O)NC1CCCC1)c1cccs1 (configuration not stated),-12.7,14.2,1.9,7.7,1.1,-6.1
CC(=O)N(C)C[C@H]1Oc2ncccc2C(=O)N(C)C[C@H]1C,1.7,nt,nt,nt,nt,nt
C[C@@H]1CN([C@H](C)CO)C(=O)c2cc(N(C)C)ccc2O[C@@H](C)CCCCO[C@H]1CN(C)S(=O)(=O)c1cn(C)cn1,3.2,1.4,-3.4,nt,-30.0,3.5
Cc1ccc(S(=O)(=O)Nc2cccc3c2O[C@@H](CN(C)S(=O)(=O)c2ccccc2)[C@@H](C)CN([C@@H](C)CO)C3=O)cc1,-3.6,-1.7,-2.8,nt,-10.0,0.2
COC(=O)C(=Nc1ccccc1)/C(C(=O)C(=O)N(C)c1ccccc1)=C(\O)c1ccccc1,-25.0*,-0.1,-2.9,-9.6,-0.2,2.0
CS/C(=N\S(=O)(=O)c1cccs1)Nc1cccc(Cl)c1C,-44.4*,-1.1,1.8,-10.3,0.5,-3.2
Cc1cc(C(c2ccc(O)cc2)c2cc(C)c(O)cc2C)c(C)cc1O,-37.4*,2.5,5.4,-14.8,3.1,6.0
CNC[C@H]1Oc2ncc(C#Cc3ccccc3F)cc2C(=O)N([C@@H](C)CO)C[C@H]1C,6.4,5.8,-1.0,nt,-0.4,70.9*
CN1/C(=C\C(=O)c2cccnc2)Sc2ccccc21,-24.0,-2.8,nt,20.2,-3.9,5.8
C[C@H](CO)N1C[C@H](C)[C@H](CN(C)Cc2ccc(-c3ccccc3)cc2)Oc2ccc(NC(=O)C3CCCCC3)cc2C1=O,0.2,2.3,41.0,nt,1.3,5.0
Oc1ccccc1CNc1ccc(Br)cn1,nt,nt,-2.4,-3.2,nt,nt
NCCNC(=O)c1c(NC(=O)c2ccccc2)sc2c1CCCC2,-22.0*,9.2,1.1,-26.5,-1.9,-5.9
C[C@@H]1CCCCO[C@H](CN(C)C(=O)NC2CCCCC2)[C@H](C)CN([C@@H](C)CO)C(=O)c2cc(NS(=O)(=O)c3ccc(F)cc3)ccc2O1,-2.2,-4.2,50.9,nt,-0.1,50.6*
SMILES,Ecoli rRNA inh,AF4-AF9 inh,Cneo AK release,PfHsp90 yeast 2,S100A4 MyoIIA,DENV2 CPE rescue
Cc1noc(C)c1S(=O)(=O)N(C)C[C@@H]1OCCCC[C@@H](C)Oc2ccc(NC(=O)Nc3ccc(F)cc3)cc2C(=O)N([C@H](C)CO)C[C@H]1C,2.1,0.1,6.6,nt,-12.7,-3.5
Cc1ccc(S(=O)(=O)N(C)C[C@@H]2OCCCC[C@H](C)Oc3ccc(NS(C)(=O)=O)cc3C(=O)N([C@H](C)CO)C[C@@H]2C)cc1,-2.5,1.4,-1.3,nt,41.5,56.9*
C[C@H]1CN([C@@H](C)CO)C(=O)c2cc(NC(=O)C3CC3)ccc2O[C@H]1CN(C)C(=O)Nc1ccccc1,0.1,-0.4,-51.4,nt,-10.4,-1.5
CN(C)CC(=O)N1CC[C@@H]2[C@H]1c1cc(-c3ccccc3F)ccc1N(C)[C@@H]2CO,-3.3,nt,34.4,nt,nt,48.7*
C[C@@H]1CCCCO[C@H](CN(C)C(=O)c2ccccc2)[C@@H](C)CN([C@@H](C)CO)C(=O)c2cc(NC(=O)Nc3ccc4c(c3)OCO4)ccc2O1,-40.0,-0.6,0.4,nt,-0.3,22.5*
CC(C)Sc1nc2ncnc(N)c2[nH]1,7.0,0.3,113.9*,14.1,-3.5,3.5
COc1ccc(NC(=S)Nc2ncccc2C)c(OC)c1,-31.4*,-20.8,39.8,-24.1,-0.5,nt
C[C@@H]1CN([C@@H](C)CO)C(=O)Cc2cc(NC(=O)NC3CCCCC3)ccc2O[C@@H]1CN(C)S(=O)(=O)c1ccccc1,-3.7,0.8,-1.2,nt,3.7,?
CCCCn1nc(C(=O)Nc2ccc(-n3cnnn3)cc2)c2ccccc2c1=O,8.2,2.1,0.1,-4.4,-3.6,57.3*
C[C@@H](NC(=O)C[C@@H]1CC[C@H]2[C@@H](COC[C@@H](O)CN2Cc2cc(F)ccc2F)O1)c1ccccc1,-0.8,1.3,101.4*,nt,2.5,nt
Cc1noc(C)c1S(=O)(=O)Nc1ccc2c(c1)CC(=O)N([C@H](C)CO)C[C@@H](C)[C@H](CN(C)C(=O)Nc1ccc(C(F)(F)F)cc1)O2,0.9,-1.9,-4.0,nt,-21.3,5.7
CC(=NNC(=S)N1CCCCC1)c1ccccn1,6.5,1.3,nt,nt,0.1,0.4
O=C(CN1C(=O)NC2(CCOc3ccccc32)C1=O)c1ccc(Cl)s1 (configuration not stated),-32.1*,-0.1,0.3,17.7,-3.6,5.2
